Test results published in PubChem BioAssay AID1943 (The Scripps Research Institute Molecular Screening Center, 2009).
About 500 (31%) of roughly 1,600 compounds were called active.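 Rule for the calls: active = inhibition above the mean of all tested compounds plus 3 SD, cutoff set per campaign (cut at about 36% in these data); inactive = the rest.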 The sample as a whole holds a higher share of actives than the screen did.

What follows are compounds tested on Hepatitis C virus NS3 helicase (assay: HCV NS3 helicase inhibitors, retest, confirmation, biochemical, Cy5 molecular beacon fluorescence, triplicate (AID 1943)). Details: NS3 helicase DNA unwinding, at 10.9 µM, stronger effect = higher value.
Method in brief: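 Material: hepatitis C virus NS3 helicase fragment / Buffer or medium: MOPS pH 6.5 buffer with additives / Also added: Quenchable beacon DNA duplex and ATP / Schedule: 0 and 60 min reads at 25 °C / Technique: Cy5 fluorescence quenching by beacon hairpin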
`O=C1CC(=O)N(Cc2ccccc2)C(=O)N1CCCCCCN1C(=O)CC(=O)N(Cc2ccccc2)C1=O` was tested, and the inhibition was 55.3% (active).
For `COc1ccc(N2C(=O)/C(=C/c3ccco3)C(=O)NC2=S)cc1`, the inhibition was 82% (active).
With `CC(C)n1c(=O)c(C=Nc2ccc(Br)cc2)c(O)n(Cc2ccco2)c1=O` the inhibition was 1.92% (inactive).
